# Source: ChEMBL document CHEMBL4376814, “Novel cyclin-dependent kinase 9 (CDK9) inhibitor with suppression of cancer stemness activity against non-small-cell lung cancer” (Eur J Med Chem, 2019)
# Calls of active or inactive are those of the source. The rule behind the calls is not given here.
# Experiments:
# Homo sapiens = species on record: Homo sapiens; test: Inhibition of recombinant full-length human PI3K p110delta/p85alpha N253S mutant at 1 uM using phosphatidylinositol-4, 5-bisphosphate as substrate measured after 40 mins by fluorescence assay relative to control
# [1] = target: Serine/threonine-protein kinase WNK2 (Homo sapiens) (UniProt Q9Y3S1); test: Inhibition of recombinant human WNK2 (166 to 489 residues) at 1 uM using MBP as substrate measured after 40 mins in presence of [gamma33P]ATP by scintillation counting method relative to control
# NCI-H1299 [2] = test: Antitumour activity against human H1299 cells xenografted in Balb/c mouse assessed as tumour weight at 80 mg/kg, po after 21 days by digital caliper method (reference value: 2.17 g); format: functional
# Method in brief: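 Female nude mice, 6-8 weeks old, injected subcutaneously with 1×10^6 H1299 cells (100 µL of a 1×10^7/mL suspension in serum-free medium). At 100-120 mm3, randomized into groups of 5. Dosed orally each day for 21 days with drug dissolved in DMSO, or with vehicle. Caliper measurements and body weight taken every other day. Volume = short²×long×0.5. Growth inhibition based on change in volume relative to vehicle. Tumours weighed at the end.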
# [3] = target: MAP/microtubule affinity-regulating kinase 3 (Homo sapiens) (UniProt P27448); test: Inhibition of recombinant full-length human MARK3 at 1 uM using KKKVSRSGLYRSPSMPENLNRPR as substrate measured after 40 mins in presence of [gamma33P]ATP by scintillation counting method relative to control
# Sequence of MAP/microtubule affinity-regulating kinase 3 (Homo sapiens) (P27448 whole entry, looked up): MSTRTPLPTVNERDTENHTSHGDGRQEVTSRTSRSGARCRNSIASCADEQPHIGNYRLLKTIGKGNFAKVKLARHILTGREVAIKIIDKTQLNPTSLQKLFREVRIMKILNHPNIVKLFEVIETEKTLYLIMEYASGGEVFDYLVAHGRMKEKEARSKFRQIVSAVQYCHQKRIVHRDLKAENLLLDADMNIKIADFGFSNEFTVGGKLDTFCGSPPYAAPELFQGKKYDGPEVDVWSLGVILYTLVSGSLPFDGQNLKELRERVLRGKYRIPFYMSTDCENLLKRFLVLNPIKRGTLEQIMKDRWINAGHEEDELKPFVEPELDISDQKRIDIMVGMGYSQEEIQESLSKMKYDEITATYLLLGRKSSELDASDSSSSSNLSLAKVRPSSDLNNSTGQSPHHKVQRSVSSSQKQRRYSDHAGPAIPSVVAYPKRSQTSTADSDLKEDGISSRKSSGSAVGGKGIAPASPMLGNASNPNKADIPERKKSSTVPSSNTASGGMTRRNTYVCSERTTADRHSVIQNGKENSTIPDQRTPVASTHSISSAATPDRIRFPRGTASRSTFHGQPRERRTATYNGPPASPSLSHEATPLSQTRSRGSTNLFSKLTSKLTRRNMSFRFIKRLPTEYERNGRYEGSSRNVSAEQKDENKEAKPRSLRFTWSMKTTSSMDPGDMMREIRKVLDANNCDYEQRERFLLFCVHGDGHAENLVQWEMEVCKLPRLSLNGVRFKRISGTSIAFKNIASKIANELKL
# [4] = target: FKBP12A/mTOR (Homo sapiens) (UniProt P62942+P42345); test: Inhibition of recombinant full-length human mTOR/FKBP12 at 1 uM measured after 40 mins in presence of [gamma33P]ATP by scintillation counting method relative to control; format: protein-complex assay
# Sequence of FKBP12A/mTOR (Homo sapiens) (P62942 2-108 limits assumed, other chains not shown): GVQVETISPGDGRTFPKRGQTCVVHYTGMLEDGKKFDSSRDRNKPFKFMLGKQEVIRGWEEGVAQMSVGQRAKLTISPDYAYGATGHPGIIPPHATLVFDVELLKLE
# [5] = target: Tau-tubulin kinase 1 (Homo sapiens) (UniProt Q5TCY1); test: Inhibition of recombinant human TTBK1 (1 to 479 residues) at 1 uM using casein as substrate measured after 40 mins in presence of [gamma33P]ATP by scintillation counting method relative to control
# [6] = tested on: Tyrosine-protein kinase BTK (Homo sapiens), Q06187 [R28H]; test: Inhibition of full-length recombinant human BTK R28H mutant at 1 uM using LSNLYHQGKFLQTFCGSPLYRRR as substrate measured after 40 mins in presence of [gamma33P]ATP by scintillation counting method relative to control
# Method in brief: (§1)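 Single-point inhibition at 1 µM was measured in the Eurofins KinaseProfiler panel. Values are the mean of two independent experiments.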
# [7] = tested on: Hepatocyte growth factor receptor (Homo sapiens), P08581 [M1250T]; test: Inhibition of recombinant human MET A1209G/V1290L/M1268T mutant (974 to end residues) at 1 uM using KKKGQEEEYVFIE as substrate measured after 40 mins in presence of [gamma33P]ATP by scintillation counting method relative to control
# [8] = target: Serine/threonine-protein kinase PAK 5 (Homo sapiens) (UniProt Q9P286); test: Inhibition of recombinant human PAK5 (425 to end residues) at 1 uM using RRRLSFAEPG as substrate measured after 40 mins in presence of [gamma33P]ATP by scintillation counting method relative to control
# Sequence of Serine/threonine-protein kinase PAK 5 (Homo sapiens) (Q9P286 whole entry, looked up, the tested form may be a part): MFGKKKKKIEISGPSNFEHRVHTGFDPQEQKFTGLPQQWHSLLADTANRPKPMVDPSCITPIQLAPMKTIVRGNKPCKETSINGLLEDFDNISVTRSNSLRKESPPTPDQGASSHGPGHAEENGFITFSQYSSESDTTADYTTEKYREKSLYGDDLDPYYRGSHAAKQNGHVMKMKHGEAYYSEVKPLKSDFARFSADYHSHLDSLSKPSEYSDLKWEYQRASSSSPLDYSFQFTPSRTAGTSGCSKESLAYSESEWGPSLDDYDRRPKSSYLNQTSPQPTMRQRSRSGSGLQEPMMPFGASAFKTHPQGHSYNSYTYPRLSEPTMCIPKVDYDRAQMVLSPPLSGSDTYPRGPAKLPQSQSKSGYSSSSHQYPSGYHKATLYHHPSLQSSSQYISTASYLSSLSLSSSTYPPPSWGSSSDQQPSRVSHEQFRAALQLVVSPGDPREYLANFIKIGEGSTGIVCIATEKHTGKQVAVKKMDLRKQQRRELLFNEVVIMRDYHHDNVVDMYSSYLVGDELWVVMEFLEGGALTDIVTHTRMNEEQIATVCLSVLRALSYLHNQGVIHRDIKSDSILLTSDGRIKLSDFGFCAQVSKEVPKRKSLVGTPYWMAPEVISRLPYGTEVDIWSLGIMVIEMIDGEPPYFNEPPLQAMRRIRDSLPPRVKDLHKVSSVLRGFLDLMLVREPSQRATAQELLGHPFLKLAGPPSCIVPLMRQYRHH
# [9] = tested on: Discoidin domain-containing receptor 2 (Homo sapiens), Q16832 [UNDEFINED MUTATION]; test: Inhibition of recombinant human DDR2 S642A mutant (467 to end residues) at 1 uM using KKSRGDYMTMQIG as substrate measured after 40 mins in presence of [gamma33P]ATP by scintillation counting method relative to control
# Sequence of Discoidin domain-containing receptor 2 (Homo sapiens), Q16832 [UNDEFINED MUTATION] (Q16832 whole entry, looked up, stated change not applied, the tested form may be a part): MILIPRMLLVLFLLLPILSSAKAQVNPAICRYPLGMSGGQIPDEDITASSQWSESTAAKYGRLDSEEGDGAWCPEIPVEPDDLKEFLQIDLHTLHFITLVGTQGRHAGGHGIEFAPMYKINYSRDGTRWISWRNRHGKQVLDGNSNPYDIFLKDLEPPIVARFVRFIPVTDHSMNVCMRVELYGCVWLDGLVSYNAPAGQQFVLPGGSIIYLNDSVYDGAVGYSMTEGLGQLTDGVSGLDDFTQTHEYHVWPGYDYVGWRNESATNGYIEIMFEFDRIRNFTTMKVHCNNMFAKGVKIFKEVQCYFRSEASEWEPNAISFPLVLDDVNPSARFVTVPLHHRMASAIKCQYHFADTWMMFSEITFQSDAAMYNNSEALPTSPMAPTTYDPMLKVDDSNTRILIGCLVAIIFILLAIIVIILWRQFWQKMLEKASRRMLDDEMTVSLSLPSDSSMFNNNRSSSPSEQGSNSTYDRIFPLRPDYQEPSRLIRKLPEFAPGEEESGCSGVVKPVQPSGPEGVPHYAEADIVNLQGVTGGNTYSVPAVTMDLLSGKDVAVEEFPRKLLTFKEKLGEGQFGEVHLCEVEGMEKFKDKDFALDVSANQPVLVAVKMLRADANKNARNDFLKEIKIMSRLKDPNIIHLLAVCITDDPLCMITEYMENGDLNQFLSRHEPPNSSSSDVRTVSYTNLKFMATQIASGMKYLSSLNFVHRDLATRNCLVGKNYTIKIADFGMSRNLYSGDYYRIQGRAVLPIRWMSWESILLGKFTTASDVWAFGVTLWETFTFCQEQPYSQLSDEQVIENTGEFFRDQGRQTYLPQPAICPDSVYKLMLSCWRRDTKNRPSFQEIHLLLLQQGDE
# [10] = target: Dual specificity mitogen-activated protein kinase kinase 2 (Homo sapiens) (UniProt P36507); test: Inhibition of recombinant full-length human MEK2 at 1 uM using unactive […] as substrate measured after 40 mins in presence of [gamma33P]ATP by scintillation counting method relative to control
# [11] = target: G protein-coupled receptor kinase 5 (Homo sapiens) (UniProt P34947); test: Inhibition of recombinant full-length human GRK5 at 1 uM using casein as substrate measured after 40 mins in presence of [gamma33P]ATP by scintillation counting method relative to control
# [12] = target: Serine/threonine-protein kinase 33 (Homo sapiens) (UniProt Q9BYT3); test: Inhibition of recombinant full-length human STK33 at 1 uM using myelin basic protein as substrate measured after 40 mins in presence of [gamma33P]ATP by scintillation counting method relative to control
# Sequence of Serine/threonine-protein kinase 33 (Homo sapiens) (Q9BYT3 whole entry, looked up): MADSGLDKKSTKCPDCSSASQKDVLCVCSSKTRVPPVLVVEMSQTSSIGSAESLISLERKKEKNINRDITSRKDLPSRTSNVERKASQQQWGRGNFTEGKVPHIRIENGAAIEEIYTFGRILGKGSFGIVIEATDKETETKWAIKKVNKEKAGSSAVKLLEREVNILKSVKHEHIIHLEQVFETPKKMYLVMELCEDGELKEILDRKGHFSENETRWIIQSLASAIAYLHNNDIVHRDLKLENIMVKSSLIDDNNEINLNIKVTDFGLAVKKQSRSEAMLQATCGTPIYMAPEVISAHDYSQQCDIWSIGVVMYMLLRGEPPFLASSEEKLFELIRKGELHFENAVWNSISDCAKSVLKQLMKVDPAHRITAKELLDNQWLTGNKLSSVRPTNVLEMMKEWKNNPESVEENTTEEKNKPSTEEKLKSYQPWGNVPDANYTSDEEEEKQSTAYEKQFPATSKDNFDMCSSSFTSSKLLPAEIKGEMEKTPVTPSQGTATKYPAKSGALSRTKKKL
# NCI-H1299 [13] = test: Antiproliferative activity against human H1299 cells assessed as inhibition of cell viability after 72 hrs by CCK-8 assay; format: functional, cell-based; conditions: NCI-H1299, 72 h
# Method in brief: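 Cells kept at 37 °C, 5% CO2 in DMEM or RPMI-1640 with 10% FBS and 1% penicillin/streptomycin, then seeded at 3000 cells/well (adherent) or 10,000 cells/well (suspension). Exposed to a range of concentrations for 72 h. CCK-8 added for 1-4 h before reading A450. […] Three independent experiments.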
# [14] = target: Ephrin type-B receptor 1 (Homo sapiens) (UniProt P54762); test: Inhibition of recombinant human EphB1 (564 to end residues) at 1 uM using KVEKIGEGTYGVVYK as substrate measured after 40 mins in presence of [gamma33P]ATP by scintillation counting method relative to control
# [15] = target: Cyclin-dependent kinase 9 (Homo sapiens) (UniProt P50750); conditions: A549, 0.25 to 1 uM
# Sequence of Cyclin-dependent kinase 9 (Homo sapiens) (P50750 whole entry): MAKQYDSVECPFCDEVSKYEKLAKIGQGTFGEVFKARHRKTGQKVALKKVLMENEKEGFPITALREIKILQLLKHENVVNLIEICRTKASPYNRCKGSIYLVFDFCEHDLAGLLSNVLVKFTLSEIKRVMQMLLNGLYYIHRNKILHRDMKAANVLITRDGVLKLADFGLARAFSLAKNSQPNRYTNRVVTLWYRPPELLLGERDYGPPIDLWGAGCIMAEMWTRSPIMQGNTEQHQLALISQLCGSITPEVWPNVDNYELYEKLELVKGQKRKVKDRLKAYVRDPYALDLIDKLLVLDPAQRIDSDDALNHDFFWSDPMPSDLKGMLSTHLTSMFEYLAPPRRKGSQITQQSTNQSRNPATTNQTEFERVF
# [16] = tested on: Serine/threonine-protein kinase N1 (Homo sapiens), Q16512 [V901I]; test: Inhibition of human PRK1 V901I mutant (498 to end residues) at 1 uM using KKLNRTLSFAEPG as substrate measured after 40 mins in presence of [gamma33P]ATP by scintillation counting method relative to control
# Sequence of Serine/threonine-protein kinase N1 (Homo sapiens), Q16512 [V901I] (Q16512 whole entry V901I): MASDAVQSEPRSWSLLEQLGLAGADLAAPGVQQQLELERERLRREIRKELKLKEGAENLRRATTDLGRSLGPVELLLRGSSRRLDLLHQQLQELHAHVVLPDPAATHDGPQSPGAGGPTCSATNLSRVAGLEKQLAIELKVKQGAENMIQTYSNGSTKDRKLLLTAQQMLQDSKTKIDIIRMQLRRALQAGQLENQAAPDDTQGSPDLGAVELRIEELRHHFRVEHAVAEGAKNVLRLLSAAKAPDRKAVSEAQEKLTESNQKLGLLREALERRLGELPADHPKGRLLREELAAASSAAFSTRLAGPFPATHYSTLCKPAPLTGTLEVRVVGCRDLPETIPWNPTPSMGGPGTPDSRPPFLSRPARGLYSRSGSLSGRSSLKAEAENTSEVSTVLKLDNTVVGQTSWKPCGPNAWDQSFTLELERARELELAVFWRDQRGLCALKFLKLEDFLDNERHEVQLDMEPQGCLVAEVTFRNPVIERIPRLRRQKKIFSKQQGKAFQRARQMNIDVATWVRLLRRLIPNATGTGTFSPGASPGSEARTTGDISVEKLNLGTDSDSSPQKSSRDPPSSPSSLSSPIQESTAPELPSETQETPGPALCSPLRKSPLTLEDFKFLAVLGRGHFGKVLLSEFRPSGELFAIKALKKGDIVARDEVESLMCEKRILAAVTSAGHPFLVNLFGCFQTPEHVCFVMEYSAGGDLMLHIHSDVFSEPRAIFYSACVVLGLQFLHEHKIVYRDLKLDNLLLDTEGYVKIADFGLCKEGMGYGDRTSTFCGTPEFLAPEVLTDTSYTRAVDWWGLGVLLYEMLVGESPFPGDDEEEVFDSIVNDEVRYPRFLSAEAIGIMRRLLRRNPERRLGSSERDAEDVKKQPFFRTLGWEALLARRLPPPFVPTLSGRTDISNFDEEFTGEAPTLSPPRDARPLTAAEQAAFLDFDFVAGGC
# Method in brief: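 Percent inhibition of kinase activity at a single compound concentration, measured by the outsourced Eurofins KinaseProfiler panel. Values are the mean of two independent experiments.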
# A549 = test: Downregulation of cyclin T1 expression in human A549 cells at 0.25 to 1 uM after 24 hrs by Western blot analysis; format: functional, cell-based
# Method in brief: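 A549 and H1299 cells treated for 24 h with serial dilutions alongside a DMSO control. Protein extracts resolved and immunoblotted.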
# [17] = target: Tyrosine-protein kinase BTK (Homo sapiens) (UniProt Q06187); test: Inhibition of full-length recombinant human BTK at 1 uM using KVEKIGEGTYGVVYK as substrate measured after 40 mins in presence of [gamma33P]ATP by scintillation counting method relative to control; method in brief: as §1
# Sequence of Tyrosine-protein kinase BTK (Homo sapiens) (Q06187 whole entry): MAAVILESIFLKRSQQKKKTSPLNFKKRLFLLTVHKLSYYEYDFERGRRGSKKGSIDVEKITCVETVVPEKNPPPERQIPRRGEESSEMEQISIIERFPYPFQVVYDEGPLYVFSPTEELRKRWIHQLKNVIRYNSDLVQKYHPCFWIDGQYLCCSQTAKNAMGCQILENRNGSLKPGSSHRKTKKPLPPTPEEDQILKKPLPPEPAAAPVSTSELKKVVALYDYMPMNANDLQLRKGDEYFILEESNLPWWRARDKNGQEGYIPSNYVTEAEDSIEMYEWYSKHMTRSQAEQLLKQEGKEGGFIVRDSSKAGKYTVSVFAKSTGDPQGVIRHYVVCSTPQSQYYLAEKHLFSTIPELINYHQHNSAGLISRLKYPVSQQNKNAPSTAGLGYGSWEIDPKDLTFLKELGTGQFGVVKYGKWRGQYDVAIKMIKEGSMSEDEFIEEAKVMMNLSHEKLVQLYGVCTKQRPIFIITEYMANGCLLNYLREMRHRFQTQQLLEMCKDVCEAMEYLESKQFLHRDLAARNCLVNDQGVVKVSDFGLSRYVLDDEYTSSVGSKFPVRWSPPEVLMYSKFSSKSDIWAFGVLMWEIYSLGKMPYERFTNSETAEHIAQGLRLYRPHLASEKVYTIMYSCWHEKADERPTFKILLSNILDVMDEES
# [18] = target: CDK6/cyclin D3 (Homo sapiens) (UniProt P30281+Q00534); test: Inhibition of recombinant full-length human CDK6/cyclinD3 at 1 uM using Histone H1 as substrate measured after 40 mins in presence of [gamma33P]ATP by scintillation counting method relative to control; format: protein-complex assay
# NCI-H1299 [19] = test: Antiproliferative activity against human H1299 cells assessed as inhibition of cell viability at 10 uM after 72 hrs by CCK-8 assay relative to control; format: functional; conditions: NCI-H1299, 72 h
# Method in brief: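 Single-concentration viability screen using CCK-8. Cells were seeded at 3000/well and treated for 72 h. A450 read after 1-4 h with reagent. Percent inhibition calculated against untreated control and blank wells as (Ac−As)/(Ac−Ab)×100%.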
smiles,measurement,setting,value
CN(C)C(=O)c1cc2cnc(Nc3ccc(NC(=O)CCCCCCCN=C=S)cc3)nc2n1C1CCCC1,inhibition,Homo sapiens,2%
same,inhibition,[1],4%
same,Activity,NCI-H1299 [2],0.18 g
same,inhibition,[3],43%
same,inhibition,[4],-6%
same,inhibition,[5],-7%
same,inhibition,[6],1%
same,inhibition,[7],60%
same,inhibition,[8],-3%
same,inhibition,[9],17%
same,inhibition,[10],8%
same,inhibition,[11],-2%
same,inhibition,[12],27%
same,IC50,NCI-H1299 [13],203 nM
same,inhibition,[14],9%
same,inhibition,[15],Active
same,inhibition,[16],3%
same,Activity,A549,Active
same,inhibition,[17],96%
same,inhibition,[18],79%
same,inhibition at 10 µM,NCI-H1299 [19],98.7%
